Screening data from PubChem BioAssay.
HTRA1 inh: HTRA1 serine protease inhibitors, primary screen, biochemical, fluorescence polarization, HTS; recombinant HTRA1, FP-rhodamine activity-based probe; inhibition, % at 5.96 µM; hit rate 0.5% among 340,000; in the data active = inhibition above about 36%;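 note: 0% = enzyme with DMSO and 100% = wells lacking enzyme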
SIAE primary: human SIAE inhibitors, primary screen, biochemical, fluorescence polarization, FP-Rh probe, 1536-well HTS; Sialate O-acetylesterase (Homo sapiens), Q9HAT2; SIAE FP-Rh probe binding; inhibition, % at 9.66 µM; hit rate 0.69% among 370,000; AID 1053197, 2014;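 active = inhibition above a cutoff: mean of compounds within the control limits plus 3 SD of those, cut at about 17% in these data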;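 note: 0% = plate median of compound wells and 100% = probe without SIAE protein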
mABHD4 FP: ABHD4 inhibitors, primary screen, biochemical, fluorescence polarization, mouse; purified mABHD4, FP-Rh probe fluorescence polarization; (Lyso)-N-acylphosphatidylethanolamine lipase (Mus musculus), Q8VD66; inhibition, % at 8.92 µM; hit rate 0.54% among 370,000;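 active = inhibition exceeding the mean over every tested compound plus 3 SD, cut at about 30% in these data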;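 note: 0% = plate median of compound wells and 100% = S159A mutant with DMSO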
Target sequence (Q8VD66 whole entry, looked up): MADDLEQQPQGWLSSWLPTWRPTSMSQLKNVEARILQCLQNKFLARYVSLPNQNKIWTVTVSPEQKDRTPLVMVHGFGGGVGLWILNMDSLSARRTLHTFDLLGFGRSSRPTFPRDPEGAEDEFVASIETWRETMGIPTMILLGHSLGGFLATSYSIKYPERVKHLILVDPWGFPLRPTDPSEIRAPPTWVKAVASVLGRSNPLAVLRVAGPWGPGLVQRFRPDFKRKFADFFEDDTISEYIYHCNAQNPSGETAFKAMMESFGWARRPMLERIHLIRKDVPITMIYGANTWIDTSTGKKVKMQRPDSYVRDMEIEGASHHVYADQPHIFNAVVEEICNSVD
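Material: mouse ABHD4 enzyme, wild type; Benchmarks: S159A mutant high control, sample median low control; Buffer or medium: HEPES pH 7.0, NaCl, Pluronic buffer; Signal: fluorescence polarization; Read-out: percent inhibition of probe binding, normalized to plate controls; Timing: pre-incubation 45 min, probe exposure 60 min, at 25 °C; Dosing: 8.92 µM, single dose.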
TDP2 inh: human TDP2 enzyme inhibitors, primary screen, biochemical, epi absorbance, recombinant enzyme; Tyrosyl-DNA phosphodiesterase 2 (Homo sapiens), O95551; T5PNP hydrolysis, p-nitrophenol absorbance 415 nm; inhibition, % at 12.8 µM; hit rate 0.34% among 370,000; AID 720702, 2013;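 active = inhibition above the mean of all tested compounds plus 3 SD, set per campaign, cut at about 25% in these data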;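 note: 0% = DMSO with enzyme and 100% = buffer with substrate but no TDP2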
Target sequence (O95551 whole entry, looked up): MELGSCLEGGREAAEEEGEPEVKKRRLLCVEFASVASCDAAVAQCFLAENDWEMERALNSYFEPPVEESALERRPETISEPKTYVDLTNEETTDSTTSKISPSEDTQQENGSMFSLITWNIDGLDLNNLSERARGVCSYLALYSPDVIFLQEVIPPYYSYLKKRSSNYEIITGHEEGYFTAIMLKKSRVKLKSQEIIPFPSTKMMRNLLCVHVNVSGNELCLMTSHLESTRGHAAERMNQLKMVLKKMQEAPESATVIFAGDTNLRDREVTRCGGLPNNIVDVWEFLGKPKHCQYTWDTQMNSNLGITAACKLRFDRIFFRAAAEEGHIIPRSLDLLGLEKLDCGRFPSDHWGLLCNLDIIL
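Test system: Human TDP2 enzyme | Reagent: 5 mM T5PNP | Compound dosing: 12.8 µM single point, 1% DMSO | Incubation: Enzyme reaction with compound for 2 h at 37 °C | Technique: p-Nitrophenol epi absorbance | Read-out: % inhibition relative to enzyme-containing and enzyme-free wells | Benchmarks: High control without enzyme, low control DMSO plus TDP2 | Replicates: Singlicate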
TCR-CD3 inh: inhibitors of human TCR-CD3 interaction, primary screen, biochemical, fluorescence, TAMRA-labeled TCR probe; inhibition, % at 9.4 µM; hit rate 0.37% among 360,000; AID 651800, 2012; in the data active = inhibition above about 19%;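 note: recombinant mutant TCR 2C K166C tagged with TAMRA read by polarization; 0% = receptor in buffer alone and 100% = receptor with positive control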
LEDGF integ inh: blockers of LEDGF/p75-dependent integrase strand transfer – biochemical, TR-FRET, high throughput, primary screen. TR-FRET IN-LEDGF/p75 DNA integration, Eu/Cy5. inhibition, % at 3.7 µM. HIV-1 integrase (with human LEDGF/p75). hit rate 0.64% among 370,000;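 active = inhibition above the screen-wide mean plus 3 SD, cut at about 13% in these data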;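 note: signal is the Cy5 over europium emission ratio at 671 and 618 nm; 0% = plate median of compound wells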
SIAE confirm: human SIAE inhibitors, retest, confirmation, biochemical, fluorescence polarization, FP-Rh probe, triplicate. AID 1117263, 2014. hit rate 13% among 2,300. shares compounds with SIAE primary. SIAE FP-Rh activity-based probe. inhibition, % at 9.66 µM;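 active = mean inhibition of the replicates above the hit cutoff set in the primary screen, cut at about 17% in these data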;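 note: 0% = SIAE with DMSO and probe and 100% = probe without SIAE; inhibitors lower polarization as more probe stays unbound to SIAE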
Numbers without * were called inactive; . = no result given. Most compounds without a hit are left out; they make up all but 2.2% or so of the library.

SMILES | HTRA1 inh | SIAE primary | mABHD4 FP | TDP2 inh | TCR-CD3 inh | LEDGF integ inh | SIAE confirm
CN(C)c1ccc(CN(CC2CCCO2)C(=O)c2cc3ccccc3o2)cc1 (configuration not stated) | -2 | 20* | 2 | 5 | 5 | 2 | -1
Cc1cc(C)n2nc(SCC(=O)c3cc(C)n(CC4CCCO4)c3C)nc2n1 (configuration not stated) | -2 | 20* | 5 | 1 | 8 | -2 | 0
CC1CCN(C(=O)CSc2nnc(CNC(=O)c3ccco3)o2)CC1 | 2 | 22* | 0 | 10 | -2 | -1 | 1
COc1cccc(Nc2nc(-c3cccc(N4C(=O)c5ccccc5C4=O)c3)cs2)c1 | -1 | 24* | 11 | 12 | 2 | 3 | -1
COc1ccc(OC)c(/C=C2\S/C(=N/NC(=O)c3ccc4ccccc4c3)NC2=O)c1 | 7 | 19* | 9 | 5 | 1 | 2 | 9
Cc1ccc2nc(CN(C)C(=O)[C@@H](Cc3ccccc3)NC(=O)[C@H]3O[C@@H](n4cnc(C(N)=O)n4)[C@H](O)[C@@H]3O)[nH]c2c1 | . | 68* | -9 | -12 | -1 | 7 | 74*
COC(=O)[C@H]1C[C@@H]1[C@H](NC(=O)[C@H]1C[C@@H]1[C@H](NC(=O)OCc1ccccc1)c1ccccc1)c1ccccc1 | -24 | 20* | -14 | -1 | -2 | 0 | -3
CC1CCCCN1C(=O)C1CCN(c2nc(-c3ccccc3)nc3c2CCC3)CC1 (configuration not stated) | -7 | 4 | -2 | 5 | 11 | 0 | .
Fc1cccc(NC(=S)N2CCn3cccc3C2c2cccnc2)c1 (configuration not stated) | -8 | 25* | -6 | 13 | 3 | 0 | -3
O=C(/C=C/c1ccc(F)cc1)c1cc(Br)ccc1O | -11 | 0 | 3 | -2 | -1 | -4 | .
Cc1ccc2oc(C(=O)Nc3cc(C)on3)c(C)c2c1 | 2 | 2 | 3 | 4 | -4 | -4 | .
Cc1ccccc1-c1cc(=O)c2c(O)cccc2o1 | -6 | -5 | 2 | 6 | 0 | 0 | .
COc1ccc(S[C@]2(C(=O)N3CCCC3)CC(=O)N(C(=O)CCc3ccccc3)[C@@H]2c2ccc(OC)cc2)cc1 | . | -8 | -3 | 7 | . | -4 | .
CCC(CC)C(=O)NCCCCc1ccccc1 | 4 | 20* | -2 | -2 | 5 | 3 | -2
CC(Sc1nc(N2CCCCC2)c2c(c1C#N)CCCC2)C(=O)O (configuration not stated) | -7 | 22* | -4 | -5 | 0 | 3 | -1
CC1CCC(C(C)C)C(OC(=O)COC(=O)c2cc(O)ccc2N)C1 (configuration not stated) | 18 | 20* | 26 | -9 | 5 | 0 | 9
COc1ccc(OC)c(Nc2nc(-c3cccs3)cs2)c1 | 10 | 20* | 27 | -1 | 0 | 0 | 2
O=C1Nc2ccc(Br)cc2/C1=C/C(=O)c1ccc2c(c1)OCO2 | -27 | 19* | 7 | 2 | 10 | 0 | 2
COc1ccc(C(=O)Nc2ccc(N3CCOCC3)cc2)cc1S(=O)(=O)NC1CCCC1 | 4 | 17* | 2 | 4 | -3 | 0 | -6
O=C1CN(C(=O)COc2ccc(Cl)cc2Cl)c2ccccc2N1 | -9 | -10 | -4 | 2 | 5 | 2 | .
COc1ccc(Nc2nnc(SC(C(=O)Nc3cc(C)ccc3C)c3ccccc3)s2)cc1 (configuration not stated) | 2 | 16 | -2 | -10 | 13 | 0 | .
O=C(N/N=C/c1cccs1)c1ccccn1 | -3 | 1 | 3 | -10 | 3 | -8 | .
COc1ccc(C(=O)Nc2ccc(S(=O)(=O)N3CCCCC3)cc2)cc1OC | -14 | -14 | -7 | -1 | 9 | 3 | .
Cc1ccccc1-c1ccc2c(c1)[C@@H]1C[C@H](N(C)C(=O)Nc3ccccc3)[C@H]([C@H](C)O)CN1CC2 | . | -1 | -9 | 0 | -4 | 1 | .
CCCCNC(=O)C[C@@H]1C[C@@]2(C(=O)OC)CCCCC=C2N(Cc2ccccc2)C1=O | . | 22* | 0 | -2 | 3 | -1 | 0
SMILES | HTRA1 inh | SIAE primary | mABHD4 FP | TDP2 inh | TCR-CD3 inh | LEDGF integ inh | SIAE confirm
Cc1cnc(C(=O)Nc2c(-c3ccccc3)[nH][nH]c2=O)cn1 | . | 2 | -16 | -4 | -5 | -1 | .
c1cc(-c2ccc(CN3CCOCC3)cc2)n2ccnc2c1 | . | 6 | -2 | 7 | 7 | 2 | .
C=CCOC(=O)C(CO)NC(=O)CCCC(=O)O (configuration not stated) | . | 0 | -1 | 0 | . | 1 | .
COc1ccc(C)cc1N(CC(=O)N1CCCCCC1)S(C)(=O)=O | 0 | 5 | -1 | -3 | 4 | 1 | .
COC(=O)CCCNC(=O)CCc1nnc(-c2ccc(-c3ccccc3)cc2)o1 | 7 | 18* | 1 | -7 | 3 | 6 | 0
Cc1cc(C)n2nc(SCc3nnc(-c4ccccc4Br)o3)nc2n1 | 2 | 22* | 1 | 1 | 4 | -1 | 1
CCN(CC(=O)NCc1ccc(Cl)cc1)C(=O)CCC(=O)c1ccc(F)cc1 | -4 | 20* | 2 | -1 | 1 | -1 | -2
CC1CCN(C(=O)c2[nH]cnc2C(=O)NCCCCCNC(=O)OC(C)(C)C)CC1 | 1 | 2 | -1 | 5 | 2 | 0 | .
COc1ccc(C)cc1N(CC(=O)N1CCCC1)S(C)(=O)=O | 2 | 18* | 2 | -3 | -2 | -2 | -1
CCOP(=O)(OCC)C(NC(=O)Nc1ccc(C)cc1)C(N)=O (configuration not stated) | . | -2 | 5 | -18 | 2 | -1 | .
O=C(OCC(=O)c1c[nH]c2ccccc12)c1cncc(Br)c1 | -29 | -2 | -3 | 10 | 0 | 3 | .
Nc1ccc2nc(-c3ccccn3)[nH]c2c1 | 27 | 51* | 11 | -6 | 1 | 2 | 9
C=CCN1C(=O)c2[nH]nc(-c3ccccc3)c2C1c1ccc(C)cc1 (configuration not stated) | . | -2 | -11 | -1 | -4 | -1 | .
C=CCCC1CN(CC=C)S(=O)(=O)c2c(F)cccc2O1 (configuration not stated) | . | -2 | 1 | 6 | 10 | 1 | .
COc1cc(C=Nn2c(-c3cc(C)[nH]n3)n[nH]c2=S)cc(Br)c1O | . | -1 | 6 | 8 | . | -2 | .
